Assay outcomes deposited in PubChem BioAssay by several laboratories.
NPY-Y2 PAM-ag: potentiators or agonists of human neuropeptide Y receptor Y2. P49146. cells expressing NPY-Y2, potentiator/agonist read-out. activation, % at 3.6 µM. 220,000 tested, 0.45% active; in the data active = activation above about 27%;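 also: cells stimulated with NPY near EC25 plus isoproterenol at EC100; 0% = vehicle plus submaximal agonist and 100% = vehicle plus saturating agonist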
PGE2 EP2 inh: inhibitors of human EP2 prostaglandin E2 receptor; P43116; C6 glioma cells expressing human EP2, cAMP TR-FRET; cells stimulated with saturating PGE2; inhibition, % at 25 µM; 260,000 tested, 0.52% active;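 active = percent inhibition above 40 after rounding to a whole number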;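 also: rat C6 glioma host cells with rolipram phosphodiesterase inhibitor present; the protocol text gives 20 µM as final concentration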
NPY-Y1 PAM-ag: potentiators or agonists of human neuropeptide Y receptor Y1; 220,000 tested, 0.37% active; NPY-Y1 expressing cells, potentiator/agonist activation; activation, % at 3.6 µM; P25929; in the data active = activation above about 33%, passing the limit was not always enough;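 also: cells stimulated with NPY at EC10 then isoproterenol at EC100; 0% = low agonist plus stimulus and 100% = saturating agonist plus stimulus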
Target sequence (P25929 whole entry, looked up): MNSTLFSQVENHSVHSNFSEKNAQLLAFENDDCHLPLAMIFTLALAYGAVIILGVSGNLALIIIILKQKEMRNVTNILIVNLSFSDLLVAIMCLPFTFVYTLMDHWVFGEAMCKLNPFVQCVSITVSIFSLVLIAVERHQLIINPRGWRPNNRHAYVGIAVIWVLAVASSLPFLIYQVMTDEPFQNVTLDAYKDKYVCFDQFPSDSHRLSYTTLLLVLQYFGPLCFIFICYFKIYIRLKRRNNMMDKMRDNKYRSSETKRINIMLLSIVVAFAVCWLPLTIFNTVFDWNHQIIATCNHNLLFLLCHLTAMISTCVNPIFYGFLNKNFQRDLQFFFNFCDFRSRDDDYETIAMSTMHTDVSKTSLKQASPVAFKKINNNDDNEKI
EP2 modulator: modulates human prostaglandin E2 receptor EP2 signaling; EP2-expressing cells, cAMP HTRF FRET, PGE2 co-stimulation; induction, % at 25 µM; 260,000 tested, 0.83% active; AID 940;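 active = compounds whose cAMP rise, as percent of the full-agonist control response, exceeds 60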;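 also: rat C6 glioma line stably carrying human EP2 under a CMV promoter; the protocol text gives 20 µM as final concentration; 100% = response of wells given 1 µM PGE2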
NPY Y1 blocker: blocks the human neuropeptide Y Y1 receptor; P25929; HEK293-CNG Y1 cells, membrane potential fluorescence; NPY at EC95, then isoproterenol; inhibition, % at 3.6 µM; 200,000 tested, 1% active; AID 1040;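 active = inhibition above the campaign mean inhibition of all tested compounds plus 3 SD, cut at about 20% in these data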;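 also: 0% = DMSO wells given NPY plus isoproterenol and 100% = isoproterenol alone without NPY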
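Test system: HEK293 cells co-expressing NPY Y1 receptor and cyclic-nucleotide gated channel; Also added: NPY (25 nM), isoproterenol (1 µM), Ro 20-1724 (25 µM); Compound dosing: one concentration, 3.6 µM, in 0.4% DMSO; Timing: dye 3 h, compound 60 min room temperature, stimulation 45 min; Technique: Membrane-potential fluorescent dye readout.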
NPY-Y2 antag: blocks the human neuropeptide Y Y2 receptor. AID 793. inhibition, % at 2.7 µM. 140,000 tested, 0.99% active. P49146. NPY-Y2 expressing cells, antagonist mode;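 also: 0% = vehicle with agonist challenge and 100% = reference antagonist with challenge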
NPY1 antag conf: confirmation of human neuropeptide Y receptor Y1 antagonists | shares compounds with NPY Y1 blocker | HEK293-CNG NPY-Y1, membrane potential fluorescence, cAMP; NPY challenge against isoproterenol-raised cAMP | inhibition, % at 3.6 µM | 1,200 tested, 21% active; in the data active = inhibition above about 20%;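 also: 0% = vehicle with agonist plus stimulus and 100% = stimulus alone without agonist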
NPY-Y2 antag ct: counter-screen for NPY-Y1 antagonists: human NPY-Y2 antagonism | shares compounds with NPY Y1 blocker | HEK293 NPY-Y2 CNG membrane potential fluorescence; cells given NPY, then isoproterenol | inhibition, % at 3.6 µM | 1,200 tested, 28% active;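 also: 0% = DMSO with agonist challenge and 100% = reference antagonist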
Numbers without * were called inactive; . = no result shown. Most compounds without a hit are left out; they make up all but 2.8% or so of the library. Rule as the data show it, unless noted: active = inhibition above about 17%; inactive = the rest.

SMILES	NPY-Y2 PAM-ag	PGE2 EP2 inh	NPY-Y1 PAM-ag	EP2 modulator	NPY Y1 blocker	NPY-Y2 antag	NPY1 antag conf	NPY-Y2 antag ct
CCC(C)COC(=O)C(C#N)c1nc2ccccc2nc1N1CCCCC1 (centres undefined)	-1	5	-2	26	8	0	.	.
CCOC(=O)c1c(C)n(-c2ccc(C)cc2)c2ccc(OCC(O)CNCC3CCCO3)cc12 (centres undefined)	-36	26	-124	-9	59*	.	62*	72*
O=C(COc1ccc(S(=O)(=O)NC2CCCCC2)cc1)N1CCN(c2ccc(F)cc2)CC1	-19	12	6	-1	-2	0	.	.
FC(F)(F)c1nc(-c2cccnc2)ncc1-c1nnnn1-c1ccccc1	-6	6	-23	-2	1	5	.	.
CN1CCN(C(=O)c2ccccc2-c2nc(-c3ccccc3)no2)CC1	9	5	14	32	28*	3	0	2
CC(C(=O)Nc1c2c(cc3c1CCC3)CCC2)N1CCCC1 (centres undefined)	-15	9	-37	5	20*	10	13	8
COc1cccc(C(=O)C2CCCN(Cc3cccn3-c3ccccn3)C2)c1 (centres undefined)	-37	6	-46	-10	37*	.	35*	30*
COc1ccc2nc(Nc3nc(C)c(C(C)=O)c(C)n3)nc(C)c2c1	.	5	.	-35	.	.	.	.
N#CC1=C(N)Oc2n[nH]c(-c3cccs3)c2C1c1ccc(O)cc1 (centres undefined)	.	13	.	-27	.	.	.	.
COc1ccc2c(c1)C(C)=CC(C)(C)N2S(=O)(=O)c1ccc(C)cc1	7	14	-1	60	36*	.	18	15
Nc1c(C(=O)Nc2ccccc2)sc2nc3c(c(-c4ccco4)c12)CCCC3	-16	10	-50	16	6	0	.	.
CCCCCCCn1c(=N)n(CC(O)c2ccco2)c2ccccc21 (centres undefined)	-34	9	-12	-68	33*	.	24*	23*
Cc1ccc(SCC(=O)N=C2NC(=O)CS2)cc1	-24	4	-21	21	23*	.	14	11
Cc1ccc2cc(CN(CCCN3CCOCC3)C(=O)Nc3ccccc3Cl)c(=O)[nH]c2c1	.	12	.	-13	.	.	.	.
COc1cc(C2C(C#N)=C(N)Oc3n[nH]c(-c4cccs4)c32)ccc1OC(C)=O (centres undefined)	.	14	.	-69	.	.	.	.
CCn1c(CN2CCC(O)(c3ccccc3F)CC2)nc2ccccc21	.	8	.	-40	.	.	.	.
COc1cccc(C2=NN(C(=O)c3ccc(C)o3)C(O)(C(F)(F)F)C2)c1 (centres undefined)	0	1	-15	51	31*	.	12	15
CCc1nc(N2CCN(C(=O)c3ccccc3)CC2)c2c3c(sc2n1)CCCC3	-8	7	-21	22	22*	.	9	10
Cc1cc(Cl)c(S(=O)(=O)N/N=C/c2ccc3c(c2)OCO3)c(Cl)c1	-5	.	-22	-31	20*	7	9	14
O=C(NCCNC(=O)c1ccc(F)cc1)c1ccncc1	.	4	.	29	.	.	.	.
CCCCn1c(Nc2ccccc2)nc2ccccc21	-2	6	6	16	4	4	.	.
CCOc1ccccc1NC(=O)C(NCCN(C)C)c1ccccc1 (centres undefined)	-2	5	-16	15	11	.	.	.
COc1ccc(C2=NOC(C(=O)NCc3ccc(F)cc3)C2)cc1OC (centres undefined)	-12	.	-12	-21	33*	9	7	16
CCOc1ccccc1OCc1nn2c(COc3ccccc3)nnc2s1	-15	5	-30	-8	12	11	.	.
Cc1ccc(-n2cccn2)c(CN2CCCC(C(=O)c3sccc3C)C2)c1 (centres undefined)	-68	4	-39	10	72*	.	32*	38*
SMILES	NPY-Y2 PAM-ag	PGE2 EP2 inh	NPY-Y1 PAM-ag	EP2 modulator	NPY Y1 blocker	NPY-Y2 antag	NPY1 antag conf	NPY-Y2 antag ct
CCOC(=O)CSc1nc(C(C)C)nc2sc(C)c(C)c12	-36	10	-43	34	23*	.	39*	41*
N=c1c2c(-c3ccccc3)c(-c3ccccc3)n(Cc3ccco3)c2ncn1CCCN1CCOCC1	-8	9	-36	-53	56*	.	44*	39*
COc1ccc(C(c2c(C)n(C)n(-c3ccccc3)c2=O)c2c(C)n(C)n(-c3ccccc3)c2=O)cc1O	-7	5	14	5	56*	.	-1	0
CCN(CC(=O)NCc1ccc(F)cc1)C(=O)/C=C/c1cccs1	9	2	-5	1	-1	.	.	.
CSc1ccccc1NC(=O)CSCc1ccc(Br)cc1	-20	.	-23	52	27*	12	1	5
CCNc1nc(NC(C)C)nc(N(C#N)C(=N)N)n1	.	4	.	-2	.	.	.	.
CCOC(=O)c1c(C)n(C)c2ccc(O)c(CN3CCCCC3)c12	10	11	0	3	18	9	.	.
Cc1ccc(SCCC(=O)OCC(=O)NCC2CCCCC2)cc1	-36	2	-64	0	36*	.	14	9
O=C(c1ccc(C(F)(F)F)cc1)C1CCCN(Cc2cccn2-c2ncccn2)C1 (centres undefined)	-29	8	-21	9	23*	.	16	18*
Cc1ccc(Cn2nc(-c3ccccc3)nc2-c2ccccc2)cc1	-30	.	-13	22	25*	14	13	11
CCn1c(=O)[nH]c2c(C(N)=O)nc(-c3ccccc3F)nc21	.	.	.	12	.	.	.	.
CC1CC(C)CN(C2CCN(Cc3cccnc3)CC2)C1 (centres undefined)	8	13	0	4	21*	1	0	4
COC(=O)[C@H]1CN(C(=O)CCc2c(C)noc2C)C[C@@H]1c1ccc(F)cc1	.	3	.	4	.	.	.	.
O=c1[nH]c2cc3c(cc2cc1CN(Cc1ccco1)C(=S)Nc1ccccc1)OCO3	.	5	.	37	.	.	.	.
CC(=O)Nc1ccc(N(C(=O)c2ccco2)C(C(=O)NC2CCCC2)c2ccco2)cc1 (centres undefined)	.	11	.	0	.	.	.	.
O=C(CSCc1nc2ccccc2[nH]1)N1CCN(c2cccc(Cl)c2)CC1	-17	10	-8	-11	21*	-2	4	4
CCCCC(O)(CCCC)C(=O)NN(C(=O)OCC)c1ccccc1	-11	4	-24	31	34*	16	10	9
O=c1[nH]c(CSc2nnc(-c3ccccc3)n2C2CCCCC2)nc2ccccc12	10	7	-4	26	30*	0	-2	0
